Laboratory results from ChEMBL document CHEMBL1138273, “Design, synthesis, and characterization of new iron chelators with anti-proliferative activity: structure-activity relationships of novel thiohydrazone analogues” (J Med Chem, 2007).

Key:
MRC5 = test: Antiproliferative activity against human MRC5 cells by MTT assay; assay type: cell-based
Procedure, shortened: (§1)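 MTT colour formation, shown to be directly proportional to viable cell number counted by Trypan blue, was used to read growth of SK-N-MC neuroepithelioma or mortal MRC-5 fibroblast cells. IC50 values are given as mean ± SD of 3 experiments.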

SK-N-MC [1] = test: Antiproliferative activity against human SK-N-MC cells by MTT assay; assay type: functional, cell-based; procedure, shortened: as §1
SK-N-MC [2] = test: Effect on iron efflux in human SK-N-MC cells assessed as cellular iron release; assay type: functional; parameters: concentration or dose not given beside the values
Procedure, shortened: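 SK-N-MC cells were prelabeled with 59Fe-transferrin (0.75 µM) for 3 h at 37 °C, washed four times with ice-cold PBS, then incubated with chelator (50 µM). Overlying medium was separated from cells, and released versus retained 59Fe was gamma-counted in supernatant and cell pellet. Mean ± SD of 3 experiments, 3 determinations each.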

SK-N-MC [3] = test: Inhibition of cellular iron uptake from 59Fe]transferrin in human SK-N-MC cells at 50 uM relative to control; assay type: functional; conditions: values are per cent of control
Procedure, shortened: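 Cells were co-incubated for 3 h at 37 °C with 59Fe-transferrin (0.75 µM) plus chelator (50 µM), then washed four times in ice-cold PBS. Pronase (1 mg/mL, 30 min, 4 °C) stripped membrane-bound 59Fe, and the Pronase-insensitive fraction was counted as internalized. Values are % of control, mean ± SD of 3 experiments with 3 determinations each.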

SMILES | IC50 (SK-N-MC [1]) | IC50 (MRC5) | Activity (SK-N-MC [2]) | response, % of control at 50 µM (SK-N-MC [3])
Cc1ncc(CO)c(/C=N/NC(=S)c2ccccc2)c1O [PYRIDOXAL THIOBENZOYL HYDRAZONE] | 58200 nM | > 80000 nM |  | 
O=C(N/N=C/c1c(O)ccc2ccccc12)c1ccccc1 | 990 nM |  |  | 
Cc1ncc(CO)c(/C=N/NC(=O)c2ccncc2)c1O [PYRIDOXAL ISONICOTINOYL HYDRAZONE] |  |  | 44% | 
O=C(N/N=C(/c1ccccc1)c1ccccn1)c1ccccc1 | 1470 nM |  |  | 
O=C(NN=C(c1ccccn1)c1ccccn1)c1ccccc1 | 1240 nM |  |  | 
O=C(N/N=C/c1ccccc1O)c1ccccc1 [SALICYLALDEHYDE BENZOYL HYDRAZONE] | 3230 nM |  |  | 
Oc1ccc2ccccc2c1/C=N/NC(=S)c1ccccc1 | 2530 nM | 3890 nM | 37% | 20%
Oc1ccccc1/C=N/NC(=S)c1ccccc1 [SALICYLALDEHYDE THIOBENZOYL HYDRAZONE] | 24500 nM | 57000 nM | 37% | 20%
CC(=O)N(O)CCCCCNC(=O)CCC(=O)N(O)CCCCCNC(=O)CCC(=O)N(O)CCCCCN [DEFEROXAMINE] | 14200 nM |  | 17% | 
Cc1ncc(CO)c(/C=N/NC(=O)c2ccccc2)c1O [PYRIDOXAL BENZOYL HYDRAZONE] | 31800 nM |  |  | 

Further lines, with some results ahead:

IC50 (SK-N-MC [1]) | SMILES | IC50 (MRC5) | Activity (SK-N-MC [2]) | response, % of control at 50 µM (SK-N-MC [3])
590 nM | O=C(N/N=C/c1c(O)ccc2ccccc12)c1ccncc1 |  | 44% | 
540 nM | NC(=S)N/N=C/c1ncccc1N [TRIAPINE] |  |  | 
12 nM | S=C(NN=C(c1ccccn1)c1ccccn1)c1ccccc1 | 750 nM | 37% | 20%
11 nM | S=C(N/N=C(/c1ccccc1)c1ccccn1)c1ccccc1 | 530 nM |  | 
2 nM | CN(C)C(=S)NN=C(c1ccccn1)c1ccccn1 |  | 44% | 
